According to ChEMBL document CHEMBL4270643, “Structure-based drug design: Synthesis and biological evaluation of quinazolin-4-amine derivatives as selective Aurora A kinase inhibitors” (Eur J Med Chem, 2018):
pIC50: −log10 of the molar value.

Tests used:
Aurora kinase A = target: T1, Aurora kinase A (Homo sapiens, UniProt O14965); test: Inhibition of Aurora A (unknown origin) using FAM-labelled peptide as substrate pretreated for 10 mins followed by substrate addition and measured after 60 mins by fluorescence assay
T1 sequence (O14965 whole entry): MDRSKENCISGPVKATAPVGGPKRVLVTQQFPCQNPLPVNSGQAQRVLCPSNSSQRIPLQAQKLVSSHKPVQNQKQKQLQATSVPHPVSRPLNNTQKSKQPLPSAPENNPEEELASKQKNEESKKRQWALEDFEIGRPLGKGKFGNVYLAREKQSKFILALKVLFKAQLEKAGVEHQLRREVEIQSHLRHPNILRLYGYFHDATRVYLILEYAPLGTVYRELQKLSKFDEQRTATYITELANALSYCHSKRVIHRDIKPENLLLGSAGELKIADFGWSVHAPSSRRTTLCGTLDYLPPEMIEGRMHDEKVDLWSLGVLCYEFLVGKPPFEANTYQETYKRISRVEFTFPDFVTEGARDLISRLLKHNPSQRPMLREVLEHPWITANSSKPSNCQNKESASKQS
In short: (§1)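 Kinase IC50 values are the mean of at least two independent experiments; selectivity is the Aurora A/B ratio of these IC50s.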

Aurora kinase B = Aurora kinase B (Homo sapiens, UniProt Q96GD4); test: Inhibition of Aurora B (unknown origin) using FAM-labelled peptide as substrate pretreated for 10 mins followed by substrate addition and measured after 60 mins by fluorescence assay; in short: as §1
Sequence of Aurora kinase B (Q96GD4 whole entry): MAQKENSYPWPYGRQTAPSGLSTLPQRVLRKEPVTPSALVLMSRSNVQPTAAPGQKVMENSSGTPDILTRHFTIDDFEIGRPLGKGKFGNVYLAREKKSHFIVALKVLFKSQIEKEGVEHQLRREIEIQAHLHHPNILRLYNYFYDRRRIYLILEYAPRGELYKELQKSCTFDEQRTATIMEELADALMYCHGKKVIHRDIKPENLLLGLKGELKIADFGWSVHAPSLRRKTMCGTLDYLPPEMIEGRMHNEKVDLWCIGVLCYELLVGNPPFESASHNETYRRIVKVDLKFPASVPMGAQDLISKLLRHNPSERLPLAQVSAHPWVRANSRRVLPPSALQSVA

Homo sapiens = species on record: Homo sapiens; test: Selectivity ratio of IC50 for Aurora B (unknown origin) to IC50 for Aurora A (unknown origin)
K562 = test: Antiproliferative activity against human K562 cells after 48 hrs by CCK8 assay; assay type: functional, cell-based; conditions: for IC50: k562; for pIC50: Homo sapiens, K562, 48 h, read-out: IC50
MCF7 = test: Antiproliferative activity against human MCF7 cells after 48 hrs by CCK8 assay; assay type: functional, cell-based; conditions: for IC50: mcf7; for pIC50: Homo sapiens, MCF7, 48 h, read-out: IC50
HeLa = test: Antiproliferative activity against human HeLa cells after 48 hrs by CCK8 assay; assay type: functional, cell-based; conditions: for pIC50: Homo sapiens, HeLa, 48 h, read-out: IC50
DU-145 = test: Antiproliferative activity against human DU145 cells after 48 hrs by CCK8 assay; assay type: functional, cell-based; conditions: DU-145, 48 h
MDA-MB-231 = test: Antiproliferative activity against human MDA-MB-231 cells after 48 hrs by CCK8 assay; assay type: functional, cell-based; conditions: MDA-MB-231, 48 h
SK-BR-3 = test: Antiproliferative activity against human SKBR3 cells after 48 hrs by CCK8 assay; assay type: functional, cell-based; conditions: for IC50: sk-br-3; for pIC50: Homo sapiens, SK-BR-3, 48 h, read-out: IC50
MOLT-4 = test: Antiproliferative activity against human MOLT4 cells after 48 hrs by CCK8 assay; assay type: functional, cell-based; conditions: for pIC50: Homo sapiens, MOLT-4, 48 h, read-out: IC50; for IC50: molt-4

Row | Compound | pIC50 (Aurora kinase A) | pIC50 (Aurora kinase B) | Ratio IC50 (Homo sapiens) | IC50 (K562) | IC50 (MCF7) | pIC50 (HeLa) | pIC50 (DU-145) | pIC50 (MDA-MB-231) | IC50 (SK-BR-3) | pIC50 (K562) | pIC50 (MCF7) | pIC50 (MOLT-4) | pIC50 (SK-BR-3) | IC50 (MOLT-4) | IC50 (HeLa; hela)
1 | COc1ccc(C(=O)c2nc(Nc3cc(C)[nH]n3)c3ccc(Cl)cc3n2)cc1 | 6.13 | < 4.00 | > 134 | Not Active | Not Active | < 4.52 | 4.90 | 4.91 | Not Active | – | – | – | – | – | –
2 | Cc1cc(Nc2nc(-c3ccccc3)nc3c([N+](=O)[O-])cccc23)n[nH]1 | 6.76 | 5.34 | 26 | – | – | 5.61 | 5.18 | 5.46 | – | 5.19 | 5.34 | 5.19 | 5.34 | – | –
3 | Cc1cc(Nc2nc(-c3ccccc3)nc3cc(N4CCC(C(=O)O)CC4)ccc23)n[nH]1 | 8.22 | 6.90 | 20 | – | – | 5.73 | 4.67 | 4.98 | – | 5.26 | 5.22 | 5.66 | 4.79 | – | –
4 | COc1cccc2c(Nc3cc(C)[nH]n3)nc(-c3ccccc3)nc12 | 7.60 | 6.26 | 21 | – | – | 6.09 | 5.20 | 5.72 | – | 5.64 | 5.38 | 5.54 | 5.73 | – | –
5 | Cc1cc(Nc2nc(-c3ccccc3)nc3cc(Cl)ccc23)n[nH]1 | 6.88 | – | – | Not Active | – | < 4.52 | < 4.52 | < 4.52 | Not Active | – | < 4.52 | – | – | Not Active | –
6 | Cc1cc(Nc2nc(-c3ccccc3)nc3cc(N4CCN(C)CC4)ccc23)n[nH]1 | 8.00 | 6.57 | 30 | – | – | 6.75 | 6.39 | 6.85 | – | 6.72 | 6.18 | 6.83 | 5.60 | – | –
7 | Cc1cc(Nc2nc(C(C)C)nc3ccccc23)n[nH]1 | 6.99 | 5.94 | 11 | – | – | 5.55 | 5.13 | 5.32 | – | 5.41 | 4.97 | – | 4.92 | – | –
8 | COc1ccc2c(Nc3cc(C)[nH]n3)nc(-c3ccccc3)nc2c1 | 7.47 | 6.11 | 22 | – | – | 5.88 | 5.33 | 5.88 | – | 5.67 | 5.44 | 5.92 | 5.69 | – | –
9 | COc1cccc2c(Nc3cc(C)[nH]n3)nc(Cc3ccccc3)nc12 | 7.39 | 6.05 | 22 | – | – | 5.84 | < 5.00 | 5.58 | – | 5.84 | 5.20 | 5.32 | 5.57 | – | –
10 | Cc1cc(Nc2nc(-c3ccccc3)nc3cc([N+](=O)[O-])ccc23)n[nH]1 | 6.49 | < 4.00 | > 308 | – | – | 5.00 | 5.13 | 5.01 | – | 4.92 | < 4.52 | – | 5.05 | – | –
11 | Cc1ccc(C(=O)c2nc(Nc3cc(C)[nH]n3)c3ccc(Cl)cc3n2)cc1 | 5.89 | < 4.00 | > 77 | Not Active | Not Active | – | 4.80 | < 4.52 | Not Active | – | – | – | – | – | Not Active
12 | Cc1cc(Nc2nc(-c3ccccc3)nc3ccccc23)n[nH]1 | – | – | 30 | – | – | 6.05 | 5.10 | 5.54 | – | 5.52 | 5.21 | 5.29 | 5.60 | – | –
13 | Cc1cc(Nc2nc(-c3ccccc3)nc3cc(F)ccc23)n[nH]1 | 7.14 | 5.20 | 88 | – | – | 5.01 | < 4.52 | 4.95 | – | < 4.52 | < 4.52 | – | 4.97 | Not Active | –
14 | Cc1cc(Nc2nc(C(=O)c3ccccc3)nc3ccccc23)n[nH]1 | 6.73 | 4.94 | 61 | – | – | 5.28 | < 4.52 | 4.77 | – | < 4.52 | < 4.52 | 5.05 | 4.83 | – | –
15 | Cc1cc(Nc2nc(Cc3ccccc3)nc3ccccc23)n[nH]1 | 7.16 | 5.90 | 18 | – | – | 5.82 | 5.35 | 5.51 | – | 5.64 | 4.88 | 5.24 | 5.04 | – | –
16 | Cc1cc(Nc2nc(-c3ccc4ccccc4c3)nc3ccccc23)n[nH]1 | 6.89 | 5.29 | 40 | – | – | 5.43 | 4.98 | 4.96 | – | 4.82 | < 4.52 | 4.98 | 5.15 | – | –
17 | CN1CCN(c2ccc3c(Nc4cc[nH]n4)nc(-c4ccccc4)nc3c2)CC1 | 5.23 | 4.84 | 2.4 | – | – | 5.11 | 5.28 | 5.40 | – | 5.17 | 5.10 | – | 5.21 | – | –
18 | Cc1cc(Nc2nc(-c3ccccc3)nc3ccccc23)[nH]n1 | 7.55 | 6.07 | – | – | – | – | – | – | – | – | – | – | – | – | –
19 | COc1cccc(OC)c1C(=O)c1nc(Nc2cc(C)[nH]n2)c2ccc(N3CCC(C(=O)OC(C)(C)C)CC3)cc2n1 | 6.66 | < 4.22 | > 276 | – | – | 6.28 | 5.44 | 5.86 | – | 6.43 | 5.82 | – | 5.56 | – | –
